In assay [1] the test system is Canis familiaris. As to the kind of experiment: Tested for antiarrhythmic property by measuring ability to decrease heart rate (drug free) is compared to Lidocaine using doses (3 and 6 mg/kg). In kind it is functional, Canis lupus familiaris. In outline: (§1)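 Mongrel dogs (about 12–25 kg), 1–4 days after coronary occlusion infarction, under sodium pentobarbital (~30 mg/kg) with 12-lead ECG monitoring. Agents and lidocaine were given iv at 3 and 6 mg/kg. Programmed ventricular stimulation was applied at baseline, about 2–5 min after each dose, and at 30 min. SVT was defined as ≥250 beats/min lasting ≥30 s. Pre means drug-free; post means after dosing.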

Assay [2] concerns Canis familiaris. As to the kind of experiment: Tested for antiarrhythmic property by measuring ability to decrease heart rate (post drug) is compared to Lidocaine using doses (3 and 6 mg/kg). Type of assay: functional, Canis lupus familiaris. The method in brief:
as §1

In assay [3] the test system is Canis familiaris. The assay can be described thus: Tested for antiarrhythmic property by measuring ability to decrease Mean blood pressure (drug free) is compared to Lidocaine using doses(3 and 6 mg/kg). Type of assay: functional, Canis lupus familiaris. The method in brief:
as §1

The subject of assay [4] is Canis familiaris. The assay can be described thus: Tested for antiarrhythmic property by measuring ability to decrease Mean blood pressure(post drug) is compared to Lidocaine using doses(3 and 6 mg/kg). In kind it is functional, Canis lupus familiaris. The method in brief: as §1
Assay [5] deals with Canis familiaris. As to the kind of experiment: (§2) Antiarrhythmic property Nonsustained ventricular tachycardia is compared to lidocaine(2) using dose of (3 and 6 mg/kg). Type of assay: functional, Canis lupus familiaris, Heart. The method in brief: as §1
Assay [6] has as its system Canis familiaris. As to the kind of experiment: Antiarrhythmic properties are compared to lidocaine(2) using doses(3 and 6 mg/kg). Time required for the ventricular myocardium to undergo depolarization and repolarization ((post drug). Type of assay: functional, Canis lupus familiaris. The method in brief: as §1
The test system of assay [7] is Canis familiaris. The assay can be described thus: Antiarrhythmic properties are compared to lidocaine(2) using doses(3 and 6 mg/kg). Time required for the ventricular myocardium to undergo depolarization and repolarization (drug free). Type of assay: functional, Canis lupus familiaris. In outline:
as §1

Assay [8] relates to Canis familiaris. The assay can be described thus: Tested for antiarrhythmic property by measuring ability to decrease heart rate(drug free) is compared to Lidocaine using doses (3 and 6 mg/kg). In kind it is functional, Canis lupus familiaris. The method in brief: as §1
The test system of assay [9] is Canis familiaris. The assay can be described thus: Tested for antiarrhythmic property by measuring ability to decrease heart rate(post drug) is compared to Lidocaine using doses(3 and 6 mg/kg). Type of assay: functional, Canis lupus familiaris. The method in brief:
as §1

Assay [10] concerns Canis familiaris. The assay can be described thus: (§3) Antiarrhythmic property His-Purkinje conduction time(post drug) is compared to lidocaine(2) using doses(3 and 6 mg/kg). In kind it is functional, Canis lupus familiaris, His-Purkinje system. The method in brief: as §1
The subject of assay [11] is Canis familiaris. The assay is described as §3. Type of assay: functional, Canis lupus familiaris, His-Purkinje system. In outline:
as §1
This is another data set of the same source.

Assay [12] relates to Canis familiaris. As to the kind of experiment: (§4) Antiarrhythmic property ventricular effective refractory period(drug free) is compared to lidocaine(2) using doses(3 and 6 mg/kg). In kind it is functional, Canis lupus familiaris, Heart. In outline:
as §1

In assay [13] the test system is Canis familiaris. The assay can be described thus: Antiarrhythmic property ventricular effective refractory period(post drug) is compared to lidocaine(2) using doses(3 and 6 mg/kg). Type of assay: functional, Canis lupus familiaris, Heart. In outline: as §1
The test system of assay [14] is Canis familiaris. As to the kind of experiment: (§5) Antiarrhythmic property Nonsustained ventricular tachycardia is compared to lidocaine(2) using doses(3 and 6 mg/kg). In kind it is functional, Canis lupus familiaris, Heart. In outline:
as §1

Assay [15] concerns Canis familiaris. The assay can be described thus: Antiarrhythmic property Heart rate (drug free) is compared to Lidocaine using doses (3 and 6 mg/kg). Type of assay: functional, Canis lupus familiaris. In outline: (§6)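 Mongrel dogs (~12–25 kg), 1–4 days after coronary occlusion leaving a surviving epicardial rim, anesthetized with sodium pentobarbital (~30 mg/kg). 12-lead ECG monitored throughout. Agent given iv at 3 and 6 mg/kg. Parameters recorded before (drug free) and after dosing. Programmed electrical stimulation tested SVT inducibility (≥250 beats/min, ≥30 s) at baseline, ~2–5 min after each dose, and at 30 min.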

In assay [16] the test system is Canis familiaris. The assay can be described thus: Antiarrhythmic property Heart rate (post drug) is compared to Lidocaine using doses(3 and 6 mg/kg). system. Type of assay: functional, Canis lupus familiaris. The method in brief: as §6
The test system of assay [17] is Canis familiaris. The assay can be described thus: Antiarrhythmic property Mean blood pressure (drug free) is compared to Lidocaine using doses(3 and 6 mg/kg). In kind it is functional, Canis lupus familiaris. In outline: as §6
In assay [18] the test system is Canis familiaris. The assay can be described thus: Antiarrhythmic property Mean blood pressure(post drug) is compared to Lidocaine using doses(3 and 6 mg/kg). In kind it is functional, Canis lupus familiaris. In outline:
as §6

Assay [19] has as its system Canis familiaris. The assay can be described thus: Antiarrhythmic properties are compared to lidocaine(2) using doses(3 and 6 mg/kg) measures His-Purkinje conduction time(drug free). Type of assay: functional, Canis lupus familiaris, His-Purkinje system. In outline:
as §6

For assay [20], the system named is Canis familiaris. Described as §5. In kind it is functional, Canis lupus familiaris, Heart. The method in brief:
as §6
The source holds these as a separate data set.

The subject of assay [21] is Canis familiaris. Described as §4. Type of assay: functional, Canis lupus familiaris, Heart. In outline: as §6
The source holds these as a separate data set.

For assay [22], the system named is Canis familiaris. The assay can be described thus: Antiarrhythmic property His-Purkinje conduction time(drug free) is compared to lidocaine(2) using doses(3 and 6 mg/kg) measures. In kind it is functional, Canis lupus familiaris, His-Purkinje system. In outline: as §6
For assay [23], the system named is Canis familiaris. As to the kind of experiment: Antiarrhythmic property His-Purkinje conduction time(post drug) is compared to lidocaine(2) using doses(3 and 6 mg/kg) measures. In kind it is functional, Canis lupus familiaris, His-Purkinje system. In outline: as §6
For assay [24], the system named is Canis familiaris. The assay is described as §2. Type of assay: functional, Canis lupus familiaris, Heart. In outline: as §6
The source holds these as a separate data set.

`CC(C)N1CC2CC(CN(C(=O)c3ccc(NS(C)(=O)=O)cc3)C2)C1`: the HR with Canis familiaris [1] and with Canis familiaris [2] was 150 beats min-1 throughout. Besides, the MBP in the assay with Canis familiaris [3] was 70 mmHg; with Canis familiaris [4], 50 mmHg. For the same molecule, the NSVT with Canis familiaris [5] stood at 6 mg/kg.
As to `c1ccc(CN2CC3CC(C2)CN(CC2CC2)C3)cc1`, the QT in the assay on Canis familiaris [6] came out at 260 ms; in the assay with Canis familiaris [7], 220 ms. Also, the HR was determined as 130 beats min-1 with Canis familiaris [8] and 110 beats min-1 in the assay on Canis familiaris [9]. In addition, the MBP with Canis familiaris [3] worked out at 130 mmHg; with Canis familiaris [4] it was 37 mmHg. Besides, the HV interval in the assay with Canis familiaris [10] and in the assay on Canis familiaris [11] was 50 ms each time. The values for the VERP with Canis familiaris [12] and with Canis familiaris [13] were 160 ms and 230 ms, respectively. Besides, the NSVT in the assay on Canis familiaris [14] was determined as 3 mg/kg.
`c1ccc(CN2CC3CSCC(C3)C2)cc1`: the HR in the assay with Canis familiaris [15] and with Canis familiaris [16] was 162 beats min-1 in each case. Besides, the MBP is recorded as 98 mmHg in the assay with Canis familiaris [17] and 120 mmHg with Canis familiaris [18]. The HV interval in the assay on Canis familiaris [19] is 30 ms; in the assay with Canis familiaris [10] it was 40 ms. This molecule also came in with an NSVT with Canis familiaris [20] of 3 mg/kg. For the same molecule, the VERP in the assay on Canis familiaris [20] is 163 ms; in the assay on Canis familiaris [21], 142 ms.
For `Cl.c1ccc(CN2CC3CSCC(C3)C2)cc1`, the HR in the assay on Canis familiaris [15] is given as 162 beats min-1; in the assay with Canis familiaris [16] it was 165 beats min-1. The results for the MBP with Canis familiaris [17] and in the assay with Canis familiaris [18] were 99 mmHg and 105 mmHg, respectively. In addition, the HV interval in the assay on Canis familiaris [22] worked out at 30 ms; with Canis familiaris [23], 35 ms. For the same molecule, the NSVT with Canis familiaris [24] is 3 mg/kg.

The record behind these values is ChEMBL document CHEMBL1129356, “Novel 3,7-diheterabicyclo[3.3.1]nonanes that possess predominant class III antiarrhythmic activity in 1-4 day post infarction dog models: X-ray diffraction analysis of 3-[4-(1H-imidazol-1-yl)benzoyl]-7-isopropyl-3,7-diazabicyclo[3.3.1]nona ne dihydroperchlorate” (1996).
